The record followed here is ChEMBL document CHEMBL3286252, “Synthesis, biological evaluation and structure-activity relationship of new GABA uptake inhibitors, derivatives of 4-aminobutanamides” (Eur J Med Chem, 2014).

In series [1] the test system is Mus musculus. The series can be described thus: Anticonvulsant activity against pentylenetetrazole-induced seizure in albino Swiss (CD-1) mouse assessed as delay in onset of seizures at 30 mg/kg, ip administered 60 mins prior to PTZ challenge. The class given is functional. As to conditions: route intraperitoneal. A digest of the protocol: (§1)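 Male CD-1 mice (18–22 g) given compound or vehicle i.p. 60 min before PTZ 100 mg/kg s.c. Each mouse was then caged alone and watched for 30 min for clonic seizures, meaning whole-body clonus lasting >3 s with loss of righting reflex. Recorded: latency to first clonus, number of seizure episodes, and deaths within 30 min. Analysis: ANOVA/Dunnett or t-test; mortality by Fisher's exact test; 7–10 mice per group.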

Series [2] has as its system Mus musculus. The series can be described thus: Anticonvulsant activity in albino Swiss (CD-1) mouse assessed as protection against electrically-induced tonic hind limb extension at 30 mg/kg by maximal electroshock test. As to conditions: Hindlimb. Set-up: dose 30 mg/kg. Type of series: functional, organism-based. A digest of the protocol:
(§2)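 Mice received a 25 mA, 0.2 s stimulus through auricular electrodes. The endpoint was tonic extension of the hind limbs after a single shock, scored in vehicle- and drug-treated groups.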
On the technique in general: In the maximal electroshock model the usual endpoint is tonic extension of the hind limbs.

For series [3], the system named is Mus musculus. The series is described as follows: Anticonvulsant activity against pentylenetetrazole-induced seizure in albino Swiss (CD-1) mouse assessed as decrease in seizure episodes at 15 mg/kg, ip administered 60 mins prior to PTZ challenge. Type of series: functional. As to conditions: route intraperitoneal. A digest of the protocol: as §1
Series [4] has as its system Mus musculus. The series can be described thus: Toxicity in albino Swiss (CD-1) mouse assessed as decrease in locomotor activity at 30 mg/kg, ip after 60 mins. Conditions: in vivo, 1 h. Set-up: dose 30 mg/kg, route intraperitoneal. Type of series: organism-based. Put shortly:
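Mice were pretreated i.p. with 30 mg/kg or vehicle (1% Tween 80) 60 min before testing. Each was placed alone in an IR-beam activity cage (40×40×31 cm) in a sound-attenuated room. Beam interruptions were counted over 30 min in five 6-min intervals. Analysis: repeated-measures ANOVA with Bonferroni.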

For series [5], the system named is Mus musculus. The series is described as follows: Anticonvulsant activity against pentylenetetrazole-induced seizure in albino Swiss (CD-1) mouse assessed as delay in onset of seizures at 15 mg/kg, ip administered 60 mins prior to PTZ challenge. The class given is functional. As to conditions: route intraperitoneal. Put shortly:
as §1

The test system of series [6] is Mus musculus. The series is described as follows: Anticonvulsant activity against pilocarpine-induced seizure in albino Swiss (CD-1) mouse assessed as prolongation of latency time to seizures at 70 mg/kg, ip administered 60 mins before pilocarpine challenge. Type of series: functional. As to conditions: route intraperitoneal. A digest of the protocol: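 CD-1 mice received compound or vehicle (1% Tween 80) i.p. 60 min before pilocarpine 400 mg/kg i.p. Scopolamine butylbromide 1 mg/kg i.p. was given 45 min before pilocarpine. 7–8 mice per group; Student's t-test versus vehicle; mean ± SEM.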

The test system of series [7] is Mus musculus. The series can be described thus: Anticonvulsant activity in albino Swiss (CD-1) mouse assessed as protection against seizures at 100 mg/kg, ip after 60 mins by electroconvulsive threshold test. The class given is functional, organism-based. Set-up: dose 100 mg/kg.
A short description of series [8]: Toxicity in albino Swiss (CD-1) mouse assessed as mortality at 100 mg/kg measured after electroshock exposure. Type of series: organism-based. Set-up: dose 100 mg/kg. Conditions: in vivo, read-out: Activity. A digest of the protocol: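 Male CD-1 mice given 100 mg/kg i.p. 60 min before the maximal electroshock test. Stimulus 25 mA for 0.2 s through auricular electrodes; endpoint tonic hind-limb extension. Deaths after the shock compared with the vehicle group.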

Series [9] deals with Mus musculus. The series can be described thus: Toxicity in albino Swiss (CD-1) mouse assessed as mortality at 100 mg/kg, ip measured after single electroconvulsive electroshock exposure. Type of series: organism-based. The arrangement: dose 100 mg/kg, route intraperitoneal. Conditions: in vivo. A digest of the protocol: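 Male CD-1 mice given 100 mg/kg i.p. 60 min before electroconvulsive threshold testing. Groups shocked at graded currents to give 10–90% of animals with seizures; CS50 for tonic hind-limb extension estimated by log-probit. Mortality noted after a single electroconvulsive shock, compared with controls.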

The subject of series [10] is Mus musculus. The series can be described thus: Anticonvulsant activity against pentylenetetrazole-induced seizure in albino Swiss (CD-1) mouse assessed as decrease in mortality rate at 30 mg/kg, ip administered 60 mins prior to PTZ challenge. The class given is functional, organism-based. Set-up: dose 30 mg/kg. A digest of the protocol: as §1
In series [11] the test system is Mus musculus. The series is described as follows: Anticonvulsant activity against pilocarpine-induced seizure in albino Swiss (CD-1) mouse assessed as prolongation of latency time to death at 70 mg/kg, ip administered 60 mins before pilocarpine challenge. Conditions: route intraperitoneal. The class given is functional. A digest of the protocol: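 Male CD-1 mice dosed i.p. with compound or vehicle (1% Tween 80). Scopolamine butylbromide 1 mg/kg i.p. given 45 min before pilocarpine; pilocarpine 400 mg/kg i.p. given 60 min after compound. Observed 1 h. Latency to tonic-clonic seizure and latency to death recorded, cut-off 60 min. 7–8 mice per group, mean ± SEM, Student's t-test against vehicle.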

For series [12], the system named is Mus musculus. The series is described as follows: Anticonvulsant activity in albino Swiss (CD-1) mouse assessed as decrease in animals with tonic hind limb extensions at 100 mg/kg by maximal electroshock test. The class given is functional. Conditions: Hindlimb. A digest of the protocol:
as §2

Series [13] has as its system Mus musculus. The series can be described thus: Anticonvulsant activity in albino Swiss (CD-1) mouse assessed as protection against electrically-induced tonic hind limb extension at 30 to 100 mg/kg measured after single electroshock by maximal electroshock test. The class given is functional, organism-based. As to conditions: Hindlimb. Put shortly:
as §2

Series [14] deals with Mus musculus. The series is described as follows: Anticonvulsant activity in albino Swiss (CD-1) mouse assessed as current intensity required to induce 50% tonic hind limb extensions at 100 mg/kg, ip after 60 mins by electroconvulsive threshold test (reference value: 6.61 mA). The class given is functional, Hindlimb. As to conditions: route intraperitoneal.
In series [15] the test system is Mus musculus. The series is described as follows: Anticonvulsant activity against pentylenetetrazole-induced seizure in albino Swiss (CD-1) mouse assessed as prolongation of latency time to first seizure episode at 100 mg/kg, ip administered 60 mins prior to PTZ challenge. The class given is functional. Conditions: route intraperitoneal. Put shortly:
as §1

The test system of series [16] is Mus musculus. The series is described as follows: Anticonvulsant activity against pentylenetetrazole-induced seizure in albino Swiss (CD-1) mouse assessed as prolongation of latency time to first seizure episode at 30 mg/kg, ip administered 60 mins prior to PTZ challenge. Type of series: functional, organism-based. Set-up: dose 30 mg/kg. Put shortly: as §1
For series [17], the system named is Mus musculus. The series is described as follows: Anticonvulsant activity against pentylenetetrazole-induced seizure in albino Swiss (CD-1) mouse assessed as decrease in seizure episodes at 100 mg/kg, ip administered 60 mins prior to PTZ challenge. Type of series: functional. Conditions: route intraperitoneal. Put shortly:
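Male CD-1 mice, 18–22 g, given compound or vehicle i.p. 60 min before PTZ 100 mg/kg s.c. Each mouse observed alone for 30 min for clonic seizures: whole-body clonus over 3 s with loss of righting reflex. Read-outs: latency to first clonus, number of seizure episodes, and deaths within 30 min. Groups of 7–10 mice, compared with vehicle.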

The subject of series [18] is Mus musculus. The series is described as follows: Anticonvulsant activity against pentylenetetrazole-induced seizure in albino Swiss (CD-1) mouse assessed as decrease in mortality rate at 30 to 100 mg/kg, ip administered 60 mins prior to PTZ challenge. Type of series: functional, organism-based. Put shortly: as §1

Calls of active or inactive are those of the source.

For `NCCC(C(=O)NCc1ccc(Cl)cc1)N1CCN(C(c2ccccc2)c2ccccc2)CC1` (centres undefined), the Activity in the series on Mus musculus [1] is listed as 217%; in the series on Mus musculus [4] it was “Toxic”; in the series with Mus musculus [5] it was 58%; with Mus musculus [6], 113.4%; with Mus musculus [9] it was “Toxic”; in the series with Mus musculus [11], 71.1%. In addition, the result with Mus musculus [2] and in the series on Mus musculus [7] was inactive. For the same compound, the inhibition in vivo at 15 mg/kg with Mus musculus [3] amounted to 58%. Moreover, the mortality in series [8] came out at 65%. Also, the inhibition result with Mus musculus [10] is “Active”. Also, the inhibition in vivo at 100 mg/kg in the series on Mus musculus [12] was 44%.

Turning to `NCCC(C(=O)NCc1ccccc1Cl)N1CCN(C(c2ccccc2)c2ccccc2)CC1` (centres undefined), the outcome in the series on Mus musculus [13] and with Mus musculus [16] was inactive. The Activity result in the series with Mus musculus [4] was “Non-toxic”; in the series on Mus musculus [15], 100%. Further, the CS50 with Mus musculus [14] came to 6.22 mA. For the same compound, in the series on Mus musculus [17], the inhibition in vivo at 100 mg/kg was found to be 53%. Further, the inhibition entry with Mus musculus [18] is “Active”.

Usually inhibition in vivo stands for the change of the read-out against control, counted positive when it falls.
